These results are taken from paper PMC11549336 (Communications Biology, 2024).

In the experiment the target is recombinant Plk1 PBD (Plk1 367-603aa) (Homo sapiens, UniProt P53350). Kind of experiment: Peptide binding assay by isothermal titration calorimetry. The conditions noted are these: ITC; listed as pT600/pT608 peptide. The essentials:
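Protein and peptides were dialysed against 50 mM NaP, 150 mM NaCl, 0.5 mM TCEP, pH 7.5, with concentrations set by A280. ITC at 25 °C, 750 rpm stirring. […] Buffer-only controls subtracted; data fitted to a single-site model.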

Chain of recombinant Plk1 PBD (Plk1 367-603aa) (P53350 367-603): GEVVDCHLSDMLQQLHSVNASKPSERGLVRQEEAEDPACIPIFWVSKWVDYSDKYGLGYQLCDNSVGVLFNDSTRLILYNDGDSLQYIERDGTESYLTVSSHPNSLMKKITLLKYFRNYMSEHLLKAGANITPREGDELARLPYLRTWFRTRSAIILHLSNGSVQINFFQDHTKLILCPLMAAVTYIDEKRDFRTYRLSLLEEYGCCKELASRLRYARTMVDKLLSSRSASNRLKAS

Turning to “FRNVpTICPNPEDpTCDFARA [BubR1^596-614 (FRNVpTICPNPEDpTCDFARA)]”, the “binding of peptide to recombinant Plk1 PBD, in words” value was “could not detect any interaction”.
